Measurements from ChEMBL document CHEMBL5661970 (Cancer Res, 2006).
Active and inactive are the calls of the source. No cut-off for these calls is given here.

Experiments:
[1] = target: Fibroblast growth factor receptor 4 (Homo sapiens, UniProt P22455); experiment: Inhibition of FGFR-4 (unknown origin) in presence of ATP
[2] = Inhibition of IGF-1R phosphorylation in serum starved human HT-29 cells incubated for 1 hr by immunoblotting analysis; format: cell-based
How it was run: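 Cells starved overnight in basic medium with 0.5% FBS, incubated 1 h with compound or 0.1% DMSO, then stimulated 5 min at 37°C with human recombinant cognate ligand. Receptor immunoprecipitated from lysate and immunoblotted for phosphotyrosine; IC50 by nonlinear regression of percent inhibition, n = 4.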

[3] = target: Mitogen-activated protein kinase 3 (Homo sapiens, UniProt P27361); experiment: Inhibition of ERK1 phosphorylation in bFGF-stimulated serum-starved human HUVEC cells by immunoblotting analysis; format: cell-based
Mitogen-activated protein kinase 3, sequence (P27361 whole entry): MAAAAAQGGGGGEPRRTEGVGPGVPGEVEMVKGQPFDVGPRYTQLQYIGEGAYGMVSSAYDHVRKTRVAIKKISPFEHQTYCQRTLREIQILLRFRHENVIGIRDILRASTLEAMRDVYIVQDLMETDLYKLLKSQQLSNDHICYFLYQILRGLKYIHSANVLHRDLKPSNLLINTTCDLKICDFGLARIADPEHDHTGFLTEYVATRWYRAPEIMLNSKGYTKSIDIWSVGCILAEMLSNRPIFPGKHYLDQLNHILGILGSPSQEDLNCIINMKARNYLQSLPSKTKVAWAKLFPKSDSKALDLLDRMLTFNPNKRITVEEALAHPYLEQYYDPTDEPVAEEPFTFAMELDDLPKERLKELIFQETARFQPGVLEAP

[4] = target: T1, Mitogen-activated protein kinase 1 (Homo sapiens, UniProt P28482); experiment: Inhibition of ERK2 phosphorylation in bFGF-stimulated serum-starved human HUVEC cells by immunoblotting analysis; format: cell-based
T1 sequence (P28482 whole entry): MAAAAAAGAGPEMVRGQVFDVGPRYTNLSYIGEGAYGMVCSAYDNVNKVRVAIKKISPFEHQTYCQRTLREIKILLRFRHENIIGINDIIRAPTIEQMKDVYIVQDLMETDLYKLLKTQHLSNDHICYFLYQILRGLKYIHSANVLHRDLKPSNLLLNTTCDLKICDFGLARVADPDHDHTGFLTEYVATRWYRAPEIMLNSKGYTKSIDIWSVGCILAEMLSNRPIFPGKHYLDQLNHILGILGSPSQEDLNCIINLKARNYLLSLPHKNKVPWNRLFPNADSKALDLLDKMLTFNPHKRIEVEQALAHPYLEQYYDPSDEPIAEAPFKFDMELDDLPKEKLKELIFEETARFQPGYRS

[5] = target: T1, Mitogen-activated protein kinase 1; experiment: Inhibition of ERK2 phosphorylation in EGF-stimulated serum-starved human HUVEC cells by immunoblotting analysis; format: cell-based
HUVEC = experiment: Antiproliferative activity against bFGF-induced human HUVEC cells assessed as cell viability incubated for 72 hrs by WST-1 assay
LoVo [6] = experiment: Antitumor activity against human LoVo cells xenografted in gamma-irradiation induced RH-rnu/rnu athymic rat assessed as tumor growth inhibition at 1.0 mg/kg, po administered once daily for 2 weeks and measured on day 14 relative to control; format: functional; details: light or radiation study, 336 h, read-out: TGI
How it was run: (§1)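 Rats were γ-irradiated with 7 Gy whole body, and 24 h later received s.c. tumor cells. Fragments (20-30 mg) from ~1,500 mm3 tumors were then implanted s.c. into irradiated athymic rats. Oral dosing at 0.2 or 1 mg/kg or vehicle ran once daily for 2 weeks from day 0. Tumors were measured with calipers twice weekly (length×width²×0.5). TGI% was taken versus vehicle on day 14 (BxPC-3: day 13), with an unpaired t test on RTV.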

Calu-6 [7] = experiment: Antitumor activity against human Calu-6 cells xenografted in gamma-irradiation induced RH-rnu/rnu athymic rat assessed as tumor growth inhibition at 1.0 mg/kg, po administered once daily for 2 weeks and measured on day 14 relative to control; format: functional; details: Calu-6, light or radiation study, 336 h, read-out: TGI; how it was run: as §1
NCI-H460 = experiment: Antitumor activity against human NCI-H460 cells xenografted in gamma-irradiation induced RH-rnu/rnu athymic rat assessed as tumor growth inhibition at 0.2 mg/kg, po administered once daily for 2 weeks and measured on day 14 relative to control; format: functional; details: NCI-H460, light or radiation study, 336 h, read-out: TGI; how it was run: as §1
SK-OV-3 = experiment: Antitumor activity against human SK-OV-3 cells xenografted in gamma-irradiation induced RH-rnu/rnu athymic rat assessed as tumor growth inhibition at 1.0 mg/kg, po administered once daily for 2 weeks and measured on day 14 relative to control; format: functional; details: SK-OV-3, light or radiation study, 336 h, read-out: TGI
BXPC-3 = experiment: Antitumor activity against human BXPC-3 cells xenografted in gamma-irradiation induced RH-rnu/rnu athymic rat assessed as tumor growth inhibition at 1.0 mg/kg, po administered once daily for 2 weeks and measured on day 13 relative to control; format: functional; details: BXPC-3, light or radiation study, 336 h, read-out: TGI; how it was run: as §1
PC-3 = experiment: Antitumor activity against human PC-3 cells xenografted in gamma-irradiation induced RH-rnu/rnu athymic rat assessed as tumor growth inhibition at 0.2 mg/kg, po administered once daily for 2 weeks and measured on day 14 relative to control; format: functional; details: PC-3, light or radiation study, 336 h, read-out: TGI
[8] = Antitumor activity against human CGL-9 cells xenografted in gamma-irradiation induced RH-rnu/rnu athymic rat assessed as tumor growth inhibition at 0.2 mg/kg, po administered once daily for 2 weeks and measured on day 14 relative to control; format: functional; details: CGL-9, light or radiation study, 336 h, read-out: TGI; how it was run: as §1
MDA-MB-231 = experiment: Antitumor activity against human MDA-MB-231 cells xenografted in gamma-irradiation induced RH-rnu/rnu athymic rat assessed as relative tumor volume at 1 mg/kg, po administered once daily for 2 weeks and measured on day 7; format: functional
How it was run: (§2)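 Tumor fragments were grown in γ-irradiated (7 Gy) athymic rats, followed by once-daily oral dosing at 1 mg/kg for 2 weeks. Tumor volume was measured with calipers as length×width²×0.5. Relative tumor volume was calculated as volume on day x divided by volume on day 0.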

LoVo [9] = experiment: Antitumor activity against human LoVo cells xenografted in gamma-irradiation induced RH-rnu/rnu athymic rat assessed as relative tumor volume at 1 mg/kg, po administered once daily for 2 weeks and measured on day 21; format: functional; how it was run: as §2
Calu-6 [10] = experiment: Antitumor activity against human Calu-6 cells xenografted in RH-rnu/rnu athymic rat assessed as tumor growth inhibition at 0.2 mg/kg, po administered once daily for 6 to 21 days by DCE-MRI analysis; format: functional, organism-based; details: time 6-21 day
How it was run: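 Calu-6 tumor-bearing athymic rats were randomized at 274-287 mm3 and dosed orally at 0.2 or 1.0 mg/kg or vehicle once daily on days 0-13. Tumor growth was followed by T2-weighted MRI at 1.5 T through day 21.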

Calu-6 [11] = experiment: Antitumor activity against human Calu-6 cells xenografted in RH-rnu/rnu athymic rat assessed as capillary permeability in tumor measured on day 21 by DCE-MRI analysis; format: functional, cell-based
[12] = AUC (0-infinity) in F344/N JcL-rnu athymic rat at 0.04 mg/kg, po measured upto 72 hrs by HPLC-MS/MS analysis; format: ADME, organism-based; details: in vivo
How it was run: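 Female athymic rats, four per group, given a single oral dose suspended in 0.5% methyl cellulose in water. Tail-vein blood was drawn at set times up to 72 h. Serum was spiked with internal standard, deproteinated with acetonitrile and analysed by HPLC-MS/MS. AUCinf came from noncompartmental analysis.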

[13] = Apparent oral volume of distribution in F344/N JcL-rnu athymic rat at 0.2 mg/kg, po measured upto 72 hrs by HPLC-MS/MS analysis; format: ADME, organism-based; details: in vivo
How it was run: (§3)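 Female F344/N JcL-rnu rats, four per group, single p.o. dose suspended in 0.5% methyl cellulose. Tail-vein blood sampled at set times to 72 h. Serum spiked with internal standard, deproteinated with acetonitrile, analysed by HPLC-MS/MS. Parameters derived by noncompartmental analysis.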

[14] = Apparent oral volume of distribution in F344/N JcL-rnu athymic rat at 1 mg/kg, po measured upto 72 hrs by HPLC-MS/MS analysis; format: ADME, organism-based; details: in vivo; how it was run: as §3
[15] = Half life in F344/N JcL-rnu athymic rat at 0.04 mg/kg, po measured upto 72 hrs by HPLC-MS/MS analysis; format: ADME, organism-based; details: in vivo; how it was run: as §3
[16] = Minimum concentration at steady state in F344/N JcL-rnu athymic rat at 0.2 mg/kg/day, po measured upto 72 hrs by HPLC-MS/MS analysis; format: ADME, organism-based; details: in vivo
How it was run: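 Steady-state serum levels for repeated oral 0.2 mg/kg daily dosing were simulated from single-dose serum data (female F344/N JcL-rnu rats, four per group, tail-vein sampling to 72 h, HPLC-MS/MS, noncompartmental analysis), not measured directly.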

Calu-6 [17] = experiment: Antitumor activity against human Calu-6 cells xenografted in RH-rnu/rnu athymic rat assessed as tumor growth inhibition at 1.0 mg/kg, po administered once daily for 2 to 21 days by DCE-MRI analysis; details: time 2-21 day

Fibroblast growth factor receptor 4, sequence (P22455 whole entry): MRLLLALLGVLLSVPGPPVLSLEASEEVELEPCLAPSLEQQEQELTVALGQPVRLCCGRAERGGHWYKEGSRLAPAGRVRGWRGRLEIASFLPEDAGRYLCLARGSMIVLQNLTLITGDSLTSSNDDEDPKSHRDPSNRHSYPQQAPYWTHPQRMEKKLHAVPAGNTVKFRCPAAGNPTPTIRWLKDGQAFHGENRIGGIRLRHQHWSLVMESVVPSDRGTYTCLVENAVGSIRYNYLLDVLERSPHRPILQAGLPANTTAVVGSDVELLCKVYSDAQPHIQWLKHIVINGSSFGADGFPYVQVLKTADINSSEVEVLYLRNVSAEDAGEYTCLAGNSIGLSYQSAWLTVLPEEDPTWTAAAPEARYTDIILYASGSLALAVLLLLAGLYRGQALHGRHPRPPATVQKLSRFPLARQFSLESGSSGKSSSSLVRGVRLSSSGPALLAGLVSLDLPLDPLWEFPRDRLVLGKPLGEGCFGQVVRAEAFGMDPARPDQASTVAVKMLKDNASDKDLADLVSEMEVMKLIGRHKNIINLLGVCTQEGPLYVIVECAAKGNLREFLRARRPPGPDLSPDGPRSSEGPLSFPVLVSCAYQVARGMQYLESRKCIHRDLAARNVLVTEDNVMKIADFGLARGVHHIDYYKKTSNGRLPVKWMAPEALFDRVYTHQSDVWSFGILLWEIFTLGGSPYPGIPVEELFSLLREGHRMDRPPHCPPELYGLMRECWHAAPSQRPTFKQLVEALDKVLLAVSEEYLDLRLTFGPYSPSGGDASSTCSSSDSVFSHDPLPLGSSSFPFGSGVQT

## COc1cc2nccc(Oc3ccc(NC(=O)Nc4cc(C)on4)c(Cl)c3)c2cc1OC [TIVOZANIB]
[1]
  IC50: > 1000 nM
[2]
  IC50: Not Determined(Insoluble)
[3]
  inhibition: inactive
[4]
  inhibition: inactive
[5]
  inhibition: inactive
HUVEC
  IC50: > 300 nM
LoVo [6]
  inhibition in vivo at 1 mg/kg: > 100%
Calu-6 [7]
  inhibition in vivo at 1 mg/kg: 99.2%
NCI-H460
  inhibition in vivo at 0.2 mg/kg: 68.8%
SK-OV-3
  inhibition in vivo at 1 mg/kg: 99.2%
BXPC-3
  inhibition in vivo at 1 mg/kg: 93.5%
PC-3
  inhibition in vivo at 0.2 mg/kg: 73.6%
[8]
  inhibition in vivo at 0.2 mg/kg: 46%
MDA-MB-231
  Activity: 0.89
LoVo [9]
  Activity: 0.85
Calu-6 [10]
  Activity: Active
Calu-6 [11]
  Activity: inactive
[12]
  AUC(0-inf): 340 ng·h/mL
[13]
  Vd/F: 1.4 L/kg
[14]
  Vd/F: 1.54 L/kg
[15]
  half-life: 9.25 h
[16]
  Cminss: 22.2 ng/mL
Calu-6 [17]
  Activity: Active
